Source: ChEMBL document CHEMBL4382245, “Balancing reactivity and antitumor activity: heteroarylthioacetamide derivatives as potent and time-dependent inhibitors of EGFR” (Eur J Med Chem, 2019)

What was measured:
[1] = Drug uptake in human A549 cells at 1 uM after 1 hr by LC-MS analysis; type: ADME, cell-based; details: a549, 1 h
Outline: (§1)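 A549 cells plated at 1,000,000 per 25 cm2 dish, dosed after 24 h at 1 µM final (0.1% DMSO), 1 h at 37 °C. Harvested at once or 8 h after three washes with fresh medium. Ethanol extraction, LC-MS quantitation as pmol/mg protein (Bradford), converted to µM using 4 µL cell volume per mg protein. Mean ± SD, three experiments.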

[2] = Drug uptake in human A549 cells at 1 uM incubated for 1 hr followed by compound washout and measured after 8 hrs by LC-MS analysis; type: ADME, cell-based; details: a549, 1 h; outline: as §1
[3] = Cysteine reactivity in pH 10 CAPS buffer assessed as half life for cysteine-compound adduct formation at 10 uM after 24 hrs in presence of 100 molar excess cysteine by LC-MS analysis
Outline: (§2)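 Compound at 10 µM added to freshly prepared 1 mM cysteine (1:100) in 50 mM CAPS pH 10, ionic strength 0.15 M with KCl; 37 °C; Cys-conjugate measured after 24 h by LC-MS in MRM mode. Half-life from LC-MS; conjugate peak area scaled to the 2-chloroacetamide conjugate set at 10,000.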

[4] = Cysteine reactivity in pH 10 CAPS buffer assessed as peak area for cysteine-compound adduct formation at 10 uM after 24 hrs in presence of 100 molar excess cysteine by LC-MS analysis relative to 2-chloro-N-(4-((3-chloro-4-fluorophenyl)amino)-7-ethoxyquinazolin-6-yl)acetamide; outline: as §2
[5] = biological target: T1, Epidermal growth factor receptor (Homo sapiens, UniProt P00533); experiment: Inhibition of wild type EGFR autophosphorylation in human A549 cells by Western blot analysis; type: cell-based
T1 sequence (P00533 whole entry): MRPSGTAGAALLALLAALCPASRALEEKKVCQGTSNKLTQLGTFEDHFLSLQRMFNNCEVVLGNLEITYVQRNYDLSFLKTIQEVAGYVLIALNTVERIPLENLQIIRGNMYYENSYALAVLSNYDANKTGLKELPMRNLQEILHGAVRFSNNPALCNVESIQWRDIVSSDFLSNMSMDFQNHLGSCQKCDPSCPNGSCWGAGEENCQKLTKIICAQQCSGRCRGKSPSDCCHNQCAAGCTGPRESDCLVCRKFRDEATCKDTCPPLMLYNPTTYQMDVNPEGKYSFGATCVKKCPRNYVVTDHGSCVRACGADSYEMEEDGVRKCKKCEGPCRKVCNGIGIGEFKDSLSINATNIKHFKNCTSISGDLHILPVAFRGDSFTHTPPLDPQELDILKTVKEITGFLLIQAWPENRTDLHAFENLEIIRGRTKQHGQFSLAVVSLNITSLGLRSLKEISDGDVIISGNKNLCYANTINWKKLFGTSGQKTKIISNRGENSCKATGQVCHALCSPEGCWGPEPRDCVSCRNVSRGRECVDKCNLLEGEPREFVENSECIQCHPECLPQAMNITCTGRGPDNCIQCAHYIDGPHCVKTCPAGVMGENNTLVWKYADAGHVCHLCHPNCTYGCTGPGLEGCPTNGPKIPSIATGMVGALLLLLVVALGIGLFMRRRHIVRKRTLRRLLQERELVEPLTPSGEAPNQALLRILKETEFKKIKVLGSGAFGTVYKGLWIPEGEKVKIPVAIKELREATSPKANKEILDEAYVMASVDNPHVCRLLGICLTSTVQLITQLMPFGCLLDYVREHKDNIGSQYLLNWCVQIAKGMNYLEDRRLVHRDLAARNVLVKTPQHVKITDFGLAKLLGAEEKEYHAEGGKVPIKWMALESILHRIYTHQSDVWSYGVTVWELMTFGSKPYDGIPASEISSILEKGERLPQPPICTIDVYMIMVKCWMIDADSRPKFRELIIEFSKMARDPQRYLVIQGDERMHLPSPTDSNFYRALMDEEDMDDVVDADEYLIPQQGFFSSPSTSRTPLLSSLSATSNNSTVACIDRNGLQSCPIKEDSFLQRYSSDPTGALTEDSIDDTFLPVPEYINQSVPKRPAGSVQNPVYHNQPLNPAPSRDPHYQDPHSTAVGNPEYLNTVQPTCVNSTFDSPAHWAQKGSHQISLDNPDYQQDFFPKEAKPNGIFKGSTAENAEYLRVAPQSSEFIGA

NCI-H1975 = experiment: cells; type: functional, cell-based; details: Homo sapiens, NCI-H1975, 72 h
[6] = biological target: T1, Epidermal growth factor receptor; details: A549, at 1 µM
[7] = biological target: T1, Epidermal growth factor receptor; details: A549, at 1 µM; remark: listed apart in the source
[8] = tested on: Epidermal growth factor receptor (Homo sapiens), P00533 [L858R,T790M]; details: NCI-H1975, at 0.1 µM
Sequence of Epidermal growth factor receptor (Homo sapiens), P00533 [L858R,T790M] (P00533 whole entry T790M/L858R, looked up): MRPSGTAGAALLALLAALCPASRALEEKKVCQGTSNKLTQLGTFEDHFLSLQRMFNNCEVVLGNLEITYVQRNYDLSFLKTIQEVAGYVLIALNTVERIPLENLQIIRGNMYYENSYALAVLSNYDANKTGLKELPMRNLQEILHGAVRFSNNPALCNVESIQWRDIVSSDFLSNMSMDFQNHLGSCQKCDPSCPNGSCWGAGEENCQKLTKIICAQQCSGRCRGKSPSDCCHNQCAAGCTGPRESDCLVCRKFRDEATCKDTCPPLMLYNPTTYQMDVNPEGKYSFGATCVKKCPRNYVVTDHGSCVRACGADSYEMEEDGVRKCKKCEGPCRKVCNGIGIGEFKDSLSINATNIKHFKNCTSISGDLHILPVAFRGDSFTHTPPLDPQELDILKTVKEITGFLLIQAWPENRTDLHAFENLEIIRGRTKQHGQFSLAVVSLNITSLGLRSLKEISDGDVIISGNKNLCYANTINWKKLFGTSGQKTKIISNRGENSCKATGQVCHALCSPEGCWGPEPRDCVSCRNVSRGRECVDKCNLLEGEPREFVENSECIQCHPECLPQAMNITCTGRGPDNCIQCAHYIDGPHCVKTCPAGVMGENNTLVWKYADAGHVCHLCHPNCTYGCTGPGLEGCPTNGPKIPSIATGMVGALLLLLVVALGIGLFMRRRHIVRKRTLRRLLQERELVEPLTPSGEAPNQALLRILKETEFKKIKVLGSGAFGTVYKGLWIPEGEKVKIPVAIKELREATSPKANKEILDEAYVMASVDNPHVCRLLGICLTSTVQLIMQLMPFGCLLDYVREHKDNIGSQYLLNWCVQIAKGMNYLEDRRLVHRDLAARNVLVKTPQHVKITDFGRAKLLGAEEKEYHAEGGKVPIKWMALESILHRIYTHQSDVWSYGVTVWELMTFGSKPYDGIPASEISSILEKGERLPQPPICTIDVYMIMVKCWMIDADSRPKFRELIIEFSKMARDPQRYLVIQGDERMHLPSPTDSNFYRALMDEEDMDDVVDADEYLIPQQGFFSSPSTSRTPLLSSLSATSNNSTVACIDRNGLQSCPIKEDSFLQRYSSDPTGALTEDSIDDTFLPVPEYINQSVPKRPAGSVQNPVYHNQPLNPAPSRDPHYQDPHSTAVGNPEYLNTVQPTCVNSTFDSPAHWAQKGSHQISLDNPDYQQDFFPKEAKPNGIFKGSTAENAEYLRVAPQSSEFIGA

[9] = tested on: Epidermal growth factor receptor (Homo sapiens), P00533 [L858R,T790M]; details: NCI-H1975, at 1 µM
A549 = experiment: Ratio of drug uptake in human A549 cells at 1 uM measured after 1 hr to drug uptake in human A549 cells at 1 uM incubated for 1 hr followed by compound washout and measured after 8 hrs; type: ADME, cell-based; details: a549, 1 µM; outline: as §1
[10] = biological target: T1, Epidermal growth factor receptor

| SMILES | Drug uptake [1] [µM] | Drug uptake [2] [µM] | T1/2 [3] [h] | Activity [4] [a.u.] | IC50 [5] [nM] | IC50 (NCI-H1975) [nM] | inhibition [6] [%] | inhibition [7] [%] | inhibition [8] [%] | inhibition [9] [%] | Ratio (A549) | IC50 [10] [nM] |
| --- | --- | --- | --- | --- | --- | --- | --- | --- | --- | --- | --- | --- |
| COc1cc2ncnc(Nc3ccc(F)c(Cl)c3)c2cc1OCCCN1CCOCC1 [GEFITINIB] | 271 | 2.4 | – | – | – | – | – | – | – | – | – | – |

Continued, values first:

| Drug uptake [1] [µM] | Drug uptake [2] [µM] | T1/2 [3] [h] | Activity [4] [a.u.] | IC50 [5] [nM] | IC50 (NCI-H1975) [nM] | inhibition [6] [%] | inhibition [7] [%] | inhibition [8] [%] | inhibition [9] [%] | Ratio (A549) | IC50 [10] [nM] | SMILES |
| --- | --- | --- | --- | --- | --- | --- | --- | --- | --- | --- | --- | --- |
| – | – | > 24 | 5 | 44 | 6100 | 97 | 97 | 20 | 16 | – | – | CCOc1cc2ncnc(Nc3ccc(F)c(Cl)c3)c2cc1NC(=O)COC(=O)c1c(C)cccc1C |
| – | – | > 24 | 11 | 25 | 8300 | 88 | 89 | 0.5 | 43 | – | – | CCOc1cc2ncnc(Nc3ccc(F)c(Cl)c3)c2cc1NC(=O)COC(=O)c1ccccc1 |
| 132 | 1.1 | > 24 | – | 27 | > 10000 | 90 | 77 | 0 | 0 | 120 | 0.34 | CCOc1cc2ncnc(Nc3ccc(F)c(Cl)c3)c2cc1NC(=O)CO |
| 5.8 | < 0.05 | 23.3 | 0.64 | 34 | 3400 | 97 | 75 | 27 | 68 | – | 0.52 | CCOc1cc2ncnc(Nc3ccc(F)c(Cl)c3)c2cc1NC(=O)COC(C)=O |
